Laboratory results taken from ChEMBL document CHEMBL1777742, “Synthesis, cytotoxic activities and cell cycle arrest profiles of naphtho[2,1-α]pyrrolo[3,4-c]carbazole-5,7(6H,12H)-dione glycosides” (Bioorg Med Chem Lett, 2011).
The source made the active and inactive calls. The calls are words filed in the database; no cut-off is given here.

Legend:
Format in all cases: functional, cell-based
MCF7 [1] = test: Cell cycle arrest in human MCF7 cells assessed as accumulation of cells at S phase at 10 uM after 24 hrs by FACS analysis
Summary of the method: (§1)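 MCF-7 breast cells were exposed to each compound at 10 μM for 24 h. Cell-cycle distribution was then analysed by FACS, reading the percentage of cells in G1 and S phases.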

MDA-MB-468 = test: Cytotoxicity against human MDA-MB-468 cells
PC-3 = test: Cytotoxicity against human PC3 cells
MCF7 [2] = test: Cytotoxicity against human MCF7 cells
HCT-116 = test: Cytotoxicity against human HCT116 cells
MDA-MB-231 = test: Cytotoxicity against human MDA-MB-231 cells
MDA-MB-435 = test: Cytotoxicity against human MDA-MB-435 cells
BXPC-3 [3] = test: Cell cycle arrest in human BxPC3 cells assessed as accumulation of cells at S phase at 10 uM after 24 hrs by FACS analysis
Summary of the method: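 BxPC3 cells were treated with each compound at 10 μM. The cell-cycle profile was determined by FACS as the percentage of cells in each phase, including S and G2/M.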

MCF7 [4] = test: Cell cycle arrest in human MCF7 cells assessed as accumulation of cells at G1 phase at 10 uM after 24 hrs by FACS analysis; summary of the method: as §1
A549 = test: Cytotoxicity against human A549 cells
BXPC-3 [5] = test: Cytotoxicity against human BxPC3 cells
BXPC-3 [6] = test: Cell cycle arrest in human BxPC3 cells assessed as accumulation of cells at G2/M phase at 10 uM after 24 hrs by FACS analysis
Summary of the method: (§2)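 Cells were treated with a single 10 μM concentration and analysed by FACS for cell-cycle distribution. The read-out was the percentage of cells in the G1, S and G2/M phases. A 24 h exposure is stated for MCF-7; no duration is given for BxPC3.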

MCF7 [7] = test: Cell cycle arrest in human MCF7 cells assessed as decrease of cells at S phase at 10 uM after 24 hrs by FACS analysis; summary of the method: as §2

O=C1NC(=O)c2c1c1c3ccccc3ccc1c1c2c2ccccc2n1[C@H]1C[C@H](O)[C@@H](CO)O1
Activity (MCF7 [1]): Active | IC50 (MDA-MB-468): 9.1 µM | IC50 (PC-3): 2.6 µM | IC50 (MCF7 [2]): 7.3 µM | IC50 (HCT-116): 8.7 µM | IC50 (MDA-MB-231): 3.3 µM | IC50 (MDA-MB-435): 4.1 µM | Activity (BXPC-3 [3]): Active | Activity (MCF7 [4]): inactive | IC50 (A549): 3.4 µM | IC50 (BXPC-3 [5]): 7.4 µM

O=C1NC(=O)c2c1c1c3ccccc3ccc1c1c2c2ccccc2n1[C@@H]1O[C@H](CO)[C@@H](O)[C@H]1O
Activity (MCF7 [1]): Active | IC50 (MDA-MB-468): 4.4 µM | IC50 (PC-3): 2.4 µM | IC50 (MCF7 [2]): 5.3 µM | IC50 (HCT-116): 3.8 µM | IC50 (MDA-MB-231): 2.4 µM | IC50 (MDA-MB-435): 3.2 µM | Activity (BXPC-3 [3]): Active | Activity (MCF7 [4]): inactive | IC50 (A549): 2.1 µM | IC50 (BXPC-3 [5]): 5.3 µM

O=C1NC(=O)c2c1c1c3ccccc3ccc1c1c2c2ccccc2n1[C@H]1OC[C@@H](O)[C@@H](O)[C@H]1O
Activity (MCF7 [1]): Active | IC50 (MDA-MB-468): 3.4 µM | IC50 (PC-3): 2.1 µM | IC50 (MCF7 [2]): 4.8 µM | IC50 (HCT-116): 6 µM | IC50 (MDA-MB-231): 3.3 µM | IC50 (MDA-MB-435): 3.3 µM | Activity (MCF7 [4]): inactive | IC50 (A549): 2 µM | IC50 (BXPC-3 [5]): 6.6 µM

O=C1NC(=O)c2c1c1c3ccccc3ccc1c1[nH]c3ccccc3c21
IC50 (MDA-MB-468): > 10 µM | IC50 (PC-3): 5.9 µM | Activity (BXPC-3 [6]): Active | IC50 (MCF7 [2]): 8.3 µM | IC50 (HCT-116): 5.7 µM | IC50 (MDA-MB-231): 8.1 µM | IC50 (MDA-MB-435): 5.7 µM | Activity (MCF7 [7]): Active | Activity (MCF7 [4]): Active | IC50 (A549): 2.6 µM | IC50 (BXPC-3 [5]): 8.3 µM

C[C@@H]1O[C@@H](n2c3ccccc3c3c4c(c5c6ccccc6ccc5c32)C(=O)NC4=O)[C@H](O)[C@H](O)[C@H]1O
Activity (MCF7 [1]): Active | IC50 (MDA-MB-468): 5 µM | IC50 (PC-3): 2.7 µM | IC50 (MCF7 [2]): 4.5 µM | IC50 (HCT-116): 3.1 µM | IC50 (MDA-MB-231): 4.7 µM | IC50 (MDA-MB-435): 3.6 µM | Activity (MCF7 [4]): inactive | IC50 (A549): 2.8 µM | IC50 (BXPC-3 [5]): 7.3 µM

O=C1NC(=O)c2c1c1c3ccccc3ccc1c1c2c2ccccc2n1[C@@H]1O[C@H](CO)[C@@H](O)[C@H](O)[C@H]1O
Activity (MCF7 [1]): Active | IC50 (MDA-MB-468): 6.1 µM | IC50 (PC-3): 2.3 µM | IC50 (MCF7 [2]): 6.1 µM | IC50 (HCT-116): 5.1 µM | IC50 (MDA-MB-231): 2.7 µM | IC50 (MDA-MB-435): 3.5 µM | Activity (BXPC-3 [3]): Active | Activity (MCF7 [4]): inactive | IC50 (A549): 2.8 µM | IC50 (BXPC-3 [5]): 5.4 µM
